# The source made the active and inactive calls. The calls are words filed in the database; no cut-off is given here.
# Tests used:
# [1] = molecular target: Epidermal growth factor receptor (Homo sapiens) (UniProt P00533); test: Inhibition of EGFR (unknown origin) transfected in mouse Ba/F3 cells at 1 uM after 24 hrs; format: cell-based; details: BaF3
# In short: (§1)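 Kinase specificity panel: each Ba/F3 line transformed with one of 24 tyrosine kinases depends on that kinase to grow. Cells were given compound at 1 or 5 µM for 24 h, with DMSO as comparator. Percentage growth was read by ATP-lite luminescence and reported as mean ± SEM.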
# [2] = molecular target: Ephrin type-A receptor 5 (Homo sapiens) (UniProt P54756); test: Inhibition of EPHA5 (unknown origin) transfected in mouse Ba/F3 cells at 1 uM after 24 hrs; format: cell-based; details: BaF3; in short: as §1
# [3] = test system: BaF3; test: Cytotoxicity against mouse BA/F3 cells transfected with FLT3-ITD at 1 uM after 24 hrs by plate reader analysis; format: functional, cell-based
# [4] = molecular target: Tyrosine-protein kinase HCK (Homo sapiens) (UniProt P08631); test: Inhibition of HCK (unknown origin) transfected in mouse Ba/F3 cells at 5 uM after 24 hrs; format: cell-based; details: BaF3; in short: as §1
# [5] = molecular target: T1, Megakaryocyte-associated tyrosine-protein kinase (Homo sapiens) (UniProt P42679); test: Inhibition of MATK1 (unknown origin) transfected in mouse Ba/F3 cells at 5 uM after 24 hrs; format: cell-based; details: BaF3
# T1 sequence (whole entry): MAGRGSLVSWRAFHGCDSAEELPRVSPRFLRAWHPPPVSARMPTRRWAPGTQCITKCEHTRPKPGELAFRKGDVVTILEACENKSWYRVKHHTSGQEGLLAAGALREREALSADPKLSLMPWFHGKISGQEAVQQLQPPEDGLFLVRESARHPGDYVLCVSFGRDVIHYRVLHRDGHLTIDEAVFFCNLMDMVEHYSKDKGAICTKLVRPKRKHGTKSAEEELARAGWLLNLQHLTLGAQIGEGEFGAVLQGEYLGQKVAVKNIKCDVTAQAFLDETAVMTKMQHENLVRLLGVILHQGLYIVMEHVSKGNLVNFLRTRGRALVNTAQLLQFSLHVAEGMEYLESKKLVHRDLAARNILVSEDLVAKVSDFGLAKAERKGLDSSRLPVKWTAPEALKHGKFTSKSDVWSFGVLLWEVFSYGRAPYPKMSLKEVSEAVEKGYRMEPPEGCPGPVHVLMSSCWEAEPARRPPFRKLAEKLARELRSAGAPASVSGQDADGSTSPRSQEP
# [6] = molecular target: Ephrin type-A receptor 5 (Homo sapiens) (UniProt P54756); test: Inhibition of EPHA5 (unknown origin) transfected in mouse Ba/F3 cells at 5 uM after 24 hrs; format: cell-based; details: BaF3; in short: as §1
# [7] = test system: BaF3; test: Cytotoxicity against mouse BA/F3 cells transfected with […] at 1 uM after 24 hrs by plate reader analysis; format: functional, cell-based
# [8] = molecular target: Insulin-like growth factor 1 receptor (Homo sapiens) (UniProt P08069); test: Inhibition of IGF1R (unknown origin) transfected in mouse Ba/F3 cells at 5 uM after 24 hrs; format: cell-based; details: BaF3; in short: as §1
# [9] = molecular target: T2, Non-receptor tyrosine-protein kinase TNK1 (Homo sapiens) (UniProt Q13470); test: Inhibition of TNK1 (unknown origin) transfected in mouse Ba/F3 cells at 5 uM after 24 hrs; format: cell-based; details: BaF3
# T2 sequence (whole entry): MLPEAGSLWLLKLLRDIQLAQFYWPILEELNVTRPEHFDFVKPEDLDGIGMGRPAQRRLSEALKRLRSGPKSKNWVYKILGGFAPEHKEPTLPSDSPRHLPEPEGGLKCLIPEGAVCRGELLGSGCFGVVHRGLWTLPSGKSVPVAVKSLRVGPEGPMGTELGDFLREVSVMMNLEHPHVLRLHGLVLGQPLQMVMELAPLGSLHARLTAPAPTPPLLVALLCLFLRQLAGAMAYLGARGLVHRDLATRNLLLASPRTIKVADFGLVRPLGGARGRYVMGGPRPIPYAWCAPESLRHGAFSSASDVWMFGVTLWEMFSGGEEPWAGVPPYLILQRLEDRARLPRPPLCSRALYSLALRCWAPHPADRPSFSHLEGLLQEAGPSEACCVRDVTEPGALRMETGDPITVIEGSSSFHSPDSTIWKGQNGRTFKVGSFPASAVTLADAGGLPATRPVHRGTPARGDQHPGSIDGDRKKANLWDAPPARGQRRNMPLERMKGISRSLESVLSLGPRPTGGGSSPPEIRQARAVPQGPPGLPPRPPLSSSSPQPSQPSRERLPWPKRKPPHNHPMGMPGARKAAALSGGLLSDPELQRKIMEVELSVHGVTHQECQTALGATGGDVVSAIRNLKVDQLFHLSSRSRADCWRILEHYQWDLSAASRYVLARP
# [10] = molecular target: Ephrin type-A receptor 7 (Homo sapiens) (UniProt Q15375); test: Inhibition of EPHA7 (unknown origin) transfected in mouse Ba/F3 cells at 5 uM after 24 hrs; format: cell-based; details: BaF3; in short: as §1
# [11] = molecular target: T3, Tyrosine-protein kinase receptor TYRO3 (Homo sapiens) (UniProt Q06418); test: Inhibition of TYRO3 (unknown origin) transfected in mouse Ba/F3 cells at 5 uM after 24 hrs; format: cell-based; details: BaF3
# T3 sequence (whole entry): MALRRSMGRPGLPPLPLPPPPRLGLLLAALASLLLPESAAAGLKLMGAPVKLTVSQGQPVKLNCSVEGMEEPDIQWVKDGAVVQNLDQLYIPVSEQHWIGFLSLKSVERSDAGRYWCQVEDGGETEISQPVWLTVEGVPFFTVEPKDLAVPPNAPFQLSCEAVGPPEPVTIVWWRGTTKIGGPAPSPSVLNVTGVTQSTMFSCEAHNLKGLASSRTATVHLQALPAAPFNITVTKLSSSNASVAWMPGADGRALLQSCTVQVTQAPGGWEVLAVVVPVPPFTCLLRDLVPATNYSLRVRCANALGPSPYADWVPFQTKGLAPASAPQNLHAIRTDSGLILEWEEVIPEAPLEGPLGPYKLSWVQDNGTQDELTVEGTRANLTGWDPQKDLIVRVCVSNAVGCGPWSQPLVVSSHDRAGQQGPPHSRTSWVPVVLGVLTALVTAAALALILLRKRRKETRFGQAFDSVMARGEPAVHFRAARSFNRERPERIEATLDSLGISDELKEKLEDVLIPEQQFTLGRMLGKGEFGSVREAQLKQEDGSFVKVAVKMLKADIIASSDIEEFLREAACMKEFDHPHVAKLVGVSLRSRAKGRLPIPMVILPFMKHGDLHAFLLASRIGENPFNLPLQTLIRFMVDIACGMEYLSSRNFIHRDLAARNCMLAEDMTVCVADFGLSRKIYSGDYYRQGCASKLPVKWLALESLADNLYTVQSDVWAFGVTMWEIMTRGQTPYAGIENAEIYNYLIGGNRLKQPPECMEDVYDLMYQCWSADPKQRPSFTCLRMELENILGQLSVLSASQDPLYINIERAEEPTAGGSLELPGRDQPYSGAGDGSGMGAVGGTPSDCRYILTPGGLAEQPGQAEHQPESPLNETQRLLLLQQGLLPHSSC
# [12] = molecular target: Proto-oncogene tyrosine-protein kinase Src (Homo sapiens) (UniProt P12931); test: Inhibition of SRC (unknown origin) transfected in mouse Ba/F3 cells at 5 uM after 24 hrs; format: cell-based; details: BaF3
# [13] = molecular target: Tyrosine-protein kinase Yes (Homo sapiens) (UniProt P07947); test: Inhibition of YES (unknown origin) transfected in mouse Ba/F3 cells at 5 uM after 24 hrs; format: cell-based; details: BaF3
# Sequence of Tyrosine-protein kinase Yes (Homo sapiens) (P07947 2-543 limits assumed): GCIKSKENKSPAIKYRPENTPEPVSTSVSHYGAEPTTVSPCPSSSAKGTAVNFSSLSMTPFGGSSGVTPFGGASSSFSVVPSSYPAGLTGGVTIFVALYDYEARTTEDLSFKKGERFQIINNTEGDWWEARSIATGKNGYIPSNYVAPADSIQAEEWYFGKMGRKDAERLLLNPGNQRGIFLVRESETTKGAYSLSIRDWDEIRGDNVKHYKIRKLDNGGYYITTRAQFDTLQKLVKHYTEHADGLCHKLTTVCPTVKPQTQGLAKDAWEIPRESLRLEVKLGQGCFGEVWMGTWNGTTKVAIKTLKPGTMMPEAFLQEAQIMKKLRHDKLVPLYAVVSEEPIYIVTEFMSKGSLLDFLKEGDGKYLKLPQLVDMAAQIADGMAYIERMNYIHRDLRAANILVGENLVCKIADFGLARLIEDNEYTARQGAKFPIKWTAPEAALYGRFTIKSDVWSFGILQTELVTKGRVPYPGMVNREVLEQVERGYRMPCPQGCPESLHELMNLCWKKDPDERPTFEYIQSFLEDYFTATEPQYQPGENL
# Sequence of Ephrin type-A receptor 5 (Homo sapiens) (P54756 whole entry): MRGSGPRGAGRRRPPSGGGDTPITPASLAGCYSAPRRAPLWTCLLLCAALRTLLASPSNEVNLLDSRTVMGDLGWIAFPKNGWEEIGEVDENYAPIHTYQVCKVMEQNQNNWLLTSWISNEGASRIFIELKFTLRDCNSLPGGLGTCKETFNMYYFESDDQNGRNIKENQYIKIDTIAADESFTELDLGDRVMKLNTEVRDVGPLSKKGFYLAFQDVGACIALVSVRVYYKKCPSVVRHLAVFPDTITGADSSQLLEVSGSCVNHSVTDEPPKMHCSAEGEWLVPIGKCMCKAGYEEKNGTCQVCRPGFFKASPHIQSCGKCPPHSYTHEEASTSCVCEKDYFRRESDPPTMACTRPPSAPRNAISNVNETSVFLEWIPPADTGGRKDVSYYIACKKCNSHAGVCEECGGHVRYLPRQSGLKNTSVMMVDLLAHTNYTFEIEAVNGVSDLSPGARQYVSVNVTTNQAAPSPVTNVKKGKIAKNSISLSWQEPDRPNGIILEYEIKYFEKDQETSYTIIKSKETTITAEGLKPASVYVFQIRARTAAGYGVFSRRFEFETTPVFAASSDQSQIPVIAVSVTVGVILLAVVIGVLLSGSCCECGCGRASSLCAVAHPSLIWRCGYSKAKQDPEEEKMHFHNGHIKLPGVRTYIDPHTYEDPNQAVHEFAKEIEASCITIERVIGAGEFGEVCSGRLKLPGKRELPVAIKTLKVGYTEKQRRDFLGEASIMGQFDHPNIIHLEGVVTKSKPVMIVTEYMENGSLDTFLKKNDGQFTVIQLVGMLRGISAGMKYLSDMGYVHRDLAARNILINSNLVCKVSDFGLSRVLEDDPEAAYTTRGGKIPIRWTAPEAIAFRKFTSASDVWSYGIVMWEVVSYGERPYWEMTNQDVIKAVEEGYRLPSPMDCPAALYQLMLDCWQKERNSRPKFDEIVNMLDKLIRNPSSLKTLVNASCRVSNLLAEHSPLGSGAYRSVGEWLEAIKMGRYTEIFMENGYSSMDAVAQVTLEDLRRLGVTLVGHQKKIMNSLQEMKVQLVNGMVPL
# Sequence of Epidermal growth factor receptor (Homo sapiens) (P00533 whole entry): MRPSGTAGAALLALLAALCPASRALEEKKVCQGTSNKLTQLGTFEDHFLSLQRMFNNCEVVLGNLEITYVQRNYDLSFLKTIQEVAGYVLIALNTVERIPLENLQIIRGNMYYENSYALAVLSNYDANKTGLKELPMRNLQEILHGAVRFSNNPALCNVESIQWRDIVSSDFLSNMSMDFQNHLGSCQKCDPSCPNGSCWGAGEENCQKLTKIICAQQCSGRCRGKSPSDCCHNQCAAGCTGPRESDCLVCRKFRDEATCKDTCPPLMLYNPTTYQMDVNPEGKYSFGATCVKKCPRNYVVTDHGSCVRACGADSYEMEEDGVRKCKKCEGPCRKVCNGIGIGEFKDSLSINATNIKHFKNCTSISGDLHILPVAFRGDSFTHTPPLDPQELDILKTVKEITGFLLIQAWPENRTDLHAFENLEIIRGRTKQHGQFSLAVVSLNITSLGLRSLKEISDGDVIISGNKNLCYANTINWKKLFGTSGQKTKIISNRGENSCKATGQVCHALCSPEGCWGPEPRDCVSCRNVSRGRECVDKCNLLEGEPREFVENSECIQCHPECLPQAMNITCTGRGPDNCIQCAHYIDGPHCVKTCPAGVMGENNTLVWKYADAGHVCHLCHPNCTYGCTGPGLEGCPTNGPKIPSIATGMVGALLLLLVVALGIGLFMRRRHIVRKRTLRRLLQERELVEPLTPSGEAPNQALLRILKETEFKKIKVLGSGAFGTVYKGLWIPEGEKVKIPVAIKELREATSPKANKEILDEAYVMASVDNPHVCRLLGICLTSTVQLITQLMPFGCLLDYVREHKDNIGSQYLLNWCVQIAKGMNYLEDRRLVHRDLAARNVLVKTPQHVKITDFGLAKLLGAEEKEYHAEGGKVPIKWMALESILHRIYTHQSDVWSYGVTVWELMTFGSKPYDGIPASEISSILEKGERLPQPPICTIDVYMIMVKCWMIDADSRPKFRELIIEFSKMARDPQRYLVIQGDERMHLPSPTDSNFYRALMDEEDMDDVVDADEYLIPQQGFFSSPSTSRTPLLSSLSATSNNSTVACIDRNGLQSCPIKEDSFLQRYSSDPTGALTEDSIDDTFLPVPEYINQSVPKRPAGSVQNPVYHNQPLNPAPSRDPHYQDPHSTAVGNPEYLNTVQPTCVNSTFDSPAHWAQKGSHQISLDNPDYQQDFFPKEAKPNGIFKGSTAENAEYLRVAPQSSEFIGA
# Sequence of Insulin-like growth factor 1 receptor (Homo sapiens) (P08069 31-736 limits assumed): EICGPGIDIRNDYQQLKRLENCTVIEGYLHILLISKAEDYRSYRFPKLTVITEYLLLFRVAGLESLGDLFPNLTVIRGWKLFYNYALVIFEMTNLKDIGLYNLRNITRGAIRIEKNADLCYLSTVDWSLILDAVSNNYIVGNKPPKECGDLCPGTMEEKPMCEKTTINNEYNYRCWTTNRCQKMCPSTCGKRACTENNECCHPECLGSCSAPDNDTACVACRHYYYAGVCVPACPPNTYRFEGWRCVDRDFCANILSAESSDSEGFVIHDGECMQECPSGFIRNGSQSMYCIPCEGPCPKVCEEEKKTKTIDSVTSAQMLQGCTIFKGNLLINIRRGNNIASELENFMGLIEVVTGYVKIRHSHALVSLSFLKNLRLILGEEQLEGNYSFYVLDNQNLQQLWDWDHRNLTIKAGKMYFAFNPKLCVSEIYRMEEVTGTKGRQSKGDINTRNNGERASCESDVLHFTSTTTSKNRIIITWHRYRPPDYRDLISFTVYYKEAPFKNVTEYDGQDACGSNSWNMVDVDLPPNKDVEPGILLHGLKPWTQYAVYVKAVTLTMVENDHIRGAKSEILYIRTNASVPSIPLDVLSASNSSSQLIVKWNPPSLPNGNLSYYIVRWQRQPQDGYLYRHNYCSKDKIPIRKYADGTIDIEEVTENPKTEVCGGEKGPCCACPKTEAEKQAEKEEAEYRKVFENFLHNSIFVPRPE
# Sequence of Insulin-like growth factor 1 receptor (Homo sapiens) (P08069 741-1367 limits assumed): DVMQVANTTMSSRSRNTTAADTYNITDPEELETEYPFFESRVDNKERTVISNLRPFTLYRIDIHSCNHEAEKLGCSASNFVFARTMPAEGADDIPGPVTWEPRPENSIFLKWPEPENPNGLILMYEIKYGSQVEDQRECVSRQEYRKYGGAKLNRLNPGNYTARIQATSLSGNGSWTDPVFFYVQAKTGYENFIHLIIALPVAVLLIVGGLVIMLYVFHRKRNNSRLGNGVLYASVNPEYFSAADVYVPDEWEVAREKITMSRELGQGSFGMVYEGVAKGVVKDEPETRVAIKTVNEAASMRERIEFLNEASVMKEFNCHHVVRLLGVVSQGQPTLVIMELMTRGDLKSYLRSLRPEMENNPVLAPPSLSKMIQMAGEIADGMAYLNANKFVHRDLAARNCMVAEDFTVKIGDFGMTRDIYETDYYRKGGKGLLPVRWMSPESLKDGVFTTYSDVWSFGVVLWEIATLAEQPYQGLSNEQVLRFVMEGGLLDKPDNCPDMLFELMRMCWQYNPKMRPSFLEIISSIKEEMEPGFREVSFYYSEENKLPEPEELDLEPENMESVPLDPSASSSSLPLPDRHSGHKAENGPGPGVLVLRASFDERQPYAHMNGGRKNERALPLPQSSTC
# Sequence of Proto-oncogene tyrosine-protein kinase Src (Homo sapiens) (P12931 2-536 limits assumed): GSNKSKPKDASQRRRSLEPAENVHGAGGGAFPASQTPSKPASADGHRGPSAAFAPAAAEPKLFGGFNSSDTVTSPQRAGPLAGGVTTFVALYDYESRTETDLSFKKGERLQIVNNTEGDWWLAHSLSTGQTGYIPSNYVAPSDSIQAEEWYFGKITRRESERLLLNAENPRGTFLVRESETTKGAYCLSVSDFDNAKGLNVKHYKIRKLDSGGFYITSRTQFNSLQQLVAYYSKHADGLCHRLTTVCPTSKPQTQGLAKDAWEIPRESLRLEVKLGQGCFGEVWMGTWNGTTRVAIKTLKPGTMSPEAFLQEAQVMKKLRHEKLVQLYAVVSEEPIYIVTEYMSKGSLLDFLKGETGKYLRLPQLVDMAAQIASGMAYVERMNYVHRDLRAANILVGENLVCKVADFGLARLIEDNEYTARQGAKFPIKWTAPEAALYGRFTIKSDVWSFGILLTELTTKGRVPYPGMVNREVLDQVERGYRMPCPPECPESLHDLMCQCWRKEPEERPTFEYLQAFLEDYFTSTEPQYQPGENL
Structure (SMILES),inhibition [1],inhibition [2],Activity [3],inhibition [4],inhibition [5],inhibition [6],Activity [7],inhibition [8],inhibition [9],inhibition [10],inhibition [11],inhibition [12],inhibition [13]
Cc1cccc(C(=O)Nc2cc(-c3ccc(F)cc3)n[nH]2)c1,inactive,inactive,Active,–,–,–,–,–,–,–,–,–,–
Cc1ccc(-n2cnc3cc(Nc4nnc(C)c5ccccc45)ccc32)cc1,–,–,Active,inactive,inactive,inactive,Active,inactive,inactive,inactive,inactive,inactive,inactive
Cc1ccc(-c2cc(NC(=O)c3ccc(F)cc3)[nH]n2)cc1,inactive,inactive,Active,–,–,–,–,–,–,–,–,–,–
Fc1ccc(-c2n[nH]cc2-c2ccncc2)cc1Cl,–,–,Active,inactive,inactive,Active,–,inactive,inactive,inactive,inactive,Active,inactive
COc1ccc(C(=O)Nc2cc(-c3ccccc3)[nH]n2)cc1,inactive,inactive,Active,–,–,–,Active,–,–,–,–,–,–
